The values below come from ChEMBL document CHEMBL1136806, “Synthesis and in vitro and in vivo antimalarial activity of N1-(7-chloro-4-quinolyl)-1,4-bis(3-aminopropyl)piperazine derivatives” (J Med Chem, 2003).

Data set [1] is described as follows: Partition coefficient was determined by dividing the concentration of compound in 1-octanol by concentration in aqueous phase at pH 5.0. To be noted: 1-octanol/aqueous phase, read-out: Log D5.0. Type of data set: physicochemical.
A short description of data set [2]: Partition coefficient was determined by dividing the concentration of compound in 1-octanol by concentration in aqueous phase at pH 7.4. Type of data set: physicochemical. To be noted: 1-octanol/aqueous phase, read-out: Log D7.4.
In data set [3] the test system is Plasmodium falciparum. Put plainly: In vitro antimalarial activity against Plasmodium falciparum FcB1. It counts as functional, organism-based. In a few lines: (§1)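 Asynchronous P. falciparum FcB1 cultures in human erythrocytes (0.5% parasitemia, 1% hematocrit) were exposed to serial dilutions for 24 h at 37 °C. [3H]-hypoxanthine was then added. Incorporation was compared with drug-free controls, DMSO ≤0.1%. IC50 came from the concentration–response curve, reported as mean ± SD of three experiments.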

The test system of data set [4] is MRC5. In words: Cytotoxicity was tested on human diploid embryonic lung cell line (MRC-5) (in vitro). It counts as functional.
A short description of data set [5]: Vacuolar accumulation ratio was determined. Type of data set: functional. In a few lines:
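Calculated, not measured: Henderson–Hasselbalch-derived equation using predicted pKa values, assuming vacuolar pH 5.0 and external pH 7.4.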

The subject of data set [6] is MRC5. Put plainly: Cytotoxicity of compound was tested on human diploid embryonic lung cell line (MRC-5). It counts as functional.
For data set [7], the system named is Plasmodium falciparum. Put plainly: Antimalarial activity against Plasmodium falciparum FcB1. It counts as functional, organism-based. In a few lines:
as §1

With `Clc1ccc2c(NCCCN3CCN(CCCN(CC4CC4)CC4CC4)CC3)ccnc2c1`, the values for the logD in data set [1] and in data set [2] were less than -2.78 and 1.16, respectively.
The molecule `COc1ccc(C(=O)NCCCN2CCN(CCCNc3ccnc4cc(Cl)ccc34)CC2)cc1` gave an IC50 in the data set on Plasmodium falciparum [3] of 0.0202 µM. The CC50 with MRC5 [4] came to 4 µM.
As for `O=C(NCCCN1CCN(CCCNc2ccnc3cc(Cl)ccc23)CC1)c1ccc([N+](=O)[O-])cc1`, the logD is 0.31 in data set [1] and more than 2.78 in data set [2].
As for `Clc1ccc2c(NCCCN3CCN(CCCN(CCc4ccccc4)CCc4ccccc4)CC3)ccnc2c1`, in the data set on Plasmodium falciparum [3], the midpoint of inhibition, the IC50, lay at 0.0262 µM. Moreover, in the data set on MRC5 [4], it took 1 µM to reach half-maximal cytotoxicity (CC50).
In the case of `CCCCN(CCCC)CCCN1CCN(CCCNc2ccnc3cc(Cl)ccc23)CC1`, the logD in data set [1] was -1.75; in data set [2], 1.92.
On to `O=C(NCCCN1CCN(CCCNc2ccnc3cc(Cl)ccc23)CC1)c1cccc(Oc2ccccc2)c1`, for which the half-inhibitory concentration (IC50) with Plasmodium falciparum [3] is 0.0208 µM. In the data set on MRC5 [4], this molecule displayed a CC50 of 5 µM. For the same molecule, the VAR in data set [5] came out at 29500.
As to `O=C(NCCCN1CCN(CCCNc2ccnc3cc(Cl)ccc23)CC1)C1CC1`, the logD in data set [1] was -0.23; in data set [2], more than 2.78.
For the molecule `CCCC(=O)NCCCN1CCN(CCCNc2ccnc3cc(Cl)ccc23)CC1`, in data set [2], the logD is 1.06.
For `COc1ccc(CN(CCCN2CCN(CCCNc3ccnc4cc(Cl)ccc34)CC2)Cc2ccc(OC)cc2)cc1`, the IC50 in the data set with Plasmodium falciparum [3] was 0.0096 µM. Besides, in the data set with MRC5 [4], the CC50 was determined as 1 µM.
For `CCN(CC)CCCC(C)Nc1ccnc2cc(Cl)ccc12` (stereo not drawn) [CHLOROQUINE], it took 50 µM to reach half-maximal cytotoxicity with MRC5 [6] (CC50). In data set [5], the VAR was 53600.
In the data set with Plasmodium falciparum [3], `Clc1ccc2c(NCCCN3CCN(CCCNCc4ccnc5ccccc45)CC3)ccnc2c1` showed an IC50 of 0.0741 µM. The same molecule showed a half-maximal cytotoxic concentration (CC50) in the data set on MRC5 [4] of 1.2 µM.
In the data set on Plasmodium falciparum [3], `Clc1ccc2c(NCCCN3CCN(CCCNCCc4ccccc4)CC3)ccnc2c1` registered an IC50 of 0.0185 µM. In the data set on MRC5 [4], this molecule returned a CC50 of 5 µM.
`O=C(Cc1ccccc1)NCCCN1CCN(CCCNc2ccnc3cc(Cl)ccc23)CC1` yielded a 50% inhibitory concentration (IC50) with Plasmodium falciparum [3] of 0.0674 µM. Moreover, half-maximal cytotoxicity in the data set with MRC5 [4] (CC50) was put at 4 µM.
Regarding `Clc1ccc2c(NCCCN3CCN(CCCNc4ccnc5cc(Cl)ccc45)CC3)ccnc2c1`, the CC50 in the data set on MRC5 [6] was less than 1 µM. Further, the IC50 in the data set with Plasmodium falciparum [7] turned out to be 0.023 µM.
